Source: ChEMBL document CHEMBL1132488, “On the bioactive conformation of NAN-190 (1) and MP3022 (2), 5-HT(1A) receptor antagonists” (J Med Chem, 1999)
pKi: −log10 of the molar value.

Columns and labels:
Rattus norvegicus [1] = species on record: Rattus norvegicus; test: Induction of behavioral syndrome(FT: forepaw treading) by the compound in reserpine pretreated rats at a dose of 16; FT mean score; format: functional
Procedure, shortened: (§1)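 Male Wistar rats (260–300 g) were given reserpine 1 mg/kg sc in saline 18 h before testing. Test compound was then given alone ip as a 1% Tween 80 suspension (2 mL/kg). FBP and FT were each scored 0–3 and summed (maximum 15). n=6 per group; mean ± SEM; Newman–Keuls test.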

Rattus norvegicus [2] = species on record: Rattus norvegicus; test: Effect on 8-OH-DAPT- induced behavioral syndrome(FBP: flat body posture) by the compound in reserpine pretreated rats at a dose of 4; FBP mean score; format: functional
Procedure, shortened: (§2)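 Reserpinized male Wistar rats (reserpine 1 mg/kg sc, 18 h before), groups of 6. Compound given ip in 1% Tween 80 60 min before 8-OH-DPAT 5 mg/kg sc. FBP/FT rated 0–3 at 3, 6, 9, 12 and 15 min after agonist, summed (max 15). Mean ± SEM; Newman–Keuls test; ED50 with range.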

Rattus norvegicus [3] = species on record: Rattus norvegicus; test: Dose Inducing behavioral syndrome(FT: forepaw treading) by the compound in reserpine pretreated rats.; format: functional
Procedure, shortened: (§3)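 Male Wistar rats (260–300 g), groups of 6, given reserpine 1 mg/kg sc 18 h before test. Compounds given ip as 1% Tween 80 suspension. FBP and FT rated 0–3 in 45-s sessions every 3 min, starting 3 min after dosing. Score summed over 5 periods (max 15 per symptom). Mean ± SEM; Newman–Keuls test.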

Rattus norvegicus [4] = test: Induction of LLR(lower lip retraction) by the compound in rats at a dose of 4 mg/kg; LLR score; format: functional
Procedure, shortened: (§4)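 Male Wistar rats, groups of 6, given compound alone ip as 1% Tween 80 suspension. Lower incisor visibility scored 0/0.5/1 at 15, 30 and 45 min after dosing, summed (max 3 per rat). Mean ± SEM versus vehicle, Newman–Keuls test; ED50 with range.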

Rattus norvegicus [5] = species on record: Rattus norvegicus; test: Induction of behavioral syndrome(FBP: flat body posture) by the compound in reserpine pretreated rats at a dose of 16; FBP mean score; format: functional; procedure, shortened: as §3
Rattus norvegicus [6] = species on record: Rattus norvegicus; test: Induction of behavioral syndrome(FT: forepaw treading) by the compound in reserpine pretreated rats at a dose of 8; FT mean score; format: functional; procedure, shortened: as §1
Rattus norvegicus [7] = test: Effect on 8-OH-DPAT-Induced LLR(lower lip retraction) in rats at a dose of 4 mg/kg; LLR score; format: functional
Procedure, shortened: (§5)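 Male Wistar rats, groups of 6. Compound given ip in 1% Tween 80 45 min before 8-OH-DPAT 1 mg/kg sc. Lower incisor visibility scored 0/0.5/1 at 15, 30 and 45 min after agonist, summed (max 3). Mean ± SEM; Newman–Keuls test; ED50 with range.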

Rattus norvegicus [8] = species on record: Rattus norvegicus; test: Induction of behavioral syndrome(FBP: flat body posture) by the compound in reserpine pretreated rats at a dose of 4; FBP mean score; format: functional; procedure, shortened: as §1
Rattus norvegicus [9] = species on record: Rattus norvegicus; test: Induction of behavioral syndrome(FT: forepaw treading) by the compound in reserpine pretreated rats at a dose of 4; FT mean score; format: functional; procedure, shortened: as §1
Rattus norvegicus [10] = species on record: Rattus norvegicus; test: Effect on 8-OH-DAPT- induced behavioral syndrome(FBP: flat body posture) by the compound in reserpine pretreated rats at a dose of 16; FBP mean score; format: functional; procedure, shortened: as §2
Rattus norvegicus [11] = test: Induction of LLR(lower lip retraction) by the compound in rats at a dose of 8 mg/kg; LLR score; format: functional; procedure, shortened: as §4
Rattus norvegicus [12] = test: Induction of LLR(lower lip retraction) by the compound in rats at a dose of 16 mg/kg; LLR score; format: functional; procedure, shortened: as §4
Rattus norvegicus [13] = species on record: Rattus norvegicus; test: Effect on 8-OH-DAPT- induced behavioral syndrome(FBP: flat body posture) by the compound in reserpine pretreated rats at a dose of 8; FBP mean score; format: functional; procedure, shortened: as §2
Rattus norvegicus [14] = test: Effect on 8-OH-DPAT-Induced LLR(lower lip retraction) in rats at a dose of 8 mg/kg; LLR score; format: functional; procedure, shortened: as §5
Rattus norvegicus [15] = species on record: Rattus norvegicus; test: Effect on 8-OH-DAPT- induced behavioral syndrome(FT: forepaw treading) by the compound in reserpine pretreated rats at a dose of 4; FT mean score; format: functional; procedure, shortened: as §2
Rattus norvegicus [16] = test: Effect on 8-OH-DPAT-Induced LLR(lower lip retraction) in rats at a dose of 16 mg/kg; LLR score; format: functional; procedure, shortened: as §5
Rattus norvegicus [17] = species on record: Rattus norvegicus; test: Effect on 8-OH-DAPT- induced behavioral syndrome(FT: forepaw treading) by the compound in reserpine pretreated rats at a dose of 16; FT mean score; format: functional; procedure, shortened: as §2
Rattus norvegicus [18] = species on record: Rattus norvegicus; test: Effective dose of the required to inhibit symptoms produced by 8-OH-DPAT; format: functional; procedure, shortened: as §2
Rattus norvegicus [19] = species on record: Rattus norvegicus; test: Induction of behavioral syndrome(FBP: flat body posture) by the compound in reserpine pretreated rats at a dose of 8; FBP mean score; format: functional; procedure, shortened: as §1
Rattus norvegicus [20] = species on record: Rattus norvegicus; test: Dose Inducing behavioral syndrome(FBP: flat body posture) by the compound in reserpine pretreated rats; format: functional; procedure, shortened: as §3
Rattus norvegicus [21] = species on record: Rattus norvegicus; test: Effect on 8-OH-DAPT- induced behavioral syndrome(FT: forepaw treading) by the compound in reserpine pretreated rats at a dose of 8; FT mean score; format: functional; procedure, shortened: as §2
Rattus norvegicus [22] = species on record: Rattus norvegicus; test: Induction of behavioral syndrome(FT: forepaw treading) by the compound in reserpine pretreated rats at a dose of 32; FT mean score; format: functional; procedure, shortened: as §1
Rattus norvegicus [23] = test: Effect on 8-OH-DPAT-Induced LLR(lower lip retraction) in rats at a dose of 32 mg/kg; format: functional; procedure, shortened: as §5
Rattus norvegicus [24] = species on record: Rattus norvegicus; test: Effect on 8-OH-DAPT- induced behavioral syndrome(FBP: flat body posture) by the compound in reserpine pretreated rats at a dose of 32; FBP mean score; format: functional; procedure, shortened: as §2
Rattus norvegicus [25] = test: Induction of LLR(lower lip retraction) by the compound in rats at a dose of 16 mg/kg; format: functional; procedure, shortened: as §4
Rattus norvegicus [26] = test: Induction of LLR(lower lip retraction) by the compound in rats at a dose of 32 mg/kg; format: functional; procedure, shortened: as §4
Rattus norvegicus [27] = test: Induction of LLR(lower lip retraction) by the compound in rat at a dose of 8 mg/kg; LLR score; format: functional; procedure, shortened: as §4
Rattus norvegicus [28] = species on record: Rattus norvegicus; test: Effect on 8-OH-DAPT- induced behavioral syndrome(FT: forepaw treading) by the compound in reserpine pretreated rats at a dose of 32; FT mean score; format: functional; procedure, shortened: as §2
Rattus norvegicus [29] = species on record: Rattus norvegicus; test: Induction of behavioral syndrome(FBP: flat body posture) by the compound in reserpine pretreated rats at a dose of 32; FBP mean score; format: functional; procedure, shortened: as §1
Rattus norvegicus [30] = species on record: Rattus norvegicus; test: Dose Inducing behavioral syndrome(FT: forepaw treading) by the compound in reserpine pretreated rats; format: functional; procedure, shortened: as §3
Rattus norvegicus [31] = test: Effect on 8-OH-DPAT-Induced LLR(lower lip retraction) in rats at a dose of 8 mg/kg; format: functional; procedure, shortened: as §5
[32] = target: T1, 5-hydroxytryptamine receptor 1A (Rattus norvegicus, UniProt P19327); test: Ability to displace [3H]8-OH-DPAT from 5-hydroxytryptamine 1A receptor
T1 sequence (P19327 whole entry): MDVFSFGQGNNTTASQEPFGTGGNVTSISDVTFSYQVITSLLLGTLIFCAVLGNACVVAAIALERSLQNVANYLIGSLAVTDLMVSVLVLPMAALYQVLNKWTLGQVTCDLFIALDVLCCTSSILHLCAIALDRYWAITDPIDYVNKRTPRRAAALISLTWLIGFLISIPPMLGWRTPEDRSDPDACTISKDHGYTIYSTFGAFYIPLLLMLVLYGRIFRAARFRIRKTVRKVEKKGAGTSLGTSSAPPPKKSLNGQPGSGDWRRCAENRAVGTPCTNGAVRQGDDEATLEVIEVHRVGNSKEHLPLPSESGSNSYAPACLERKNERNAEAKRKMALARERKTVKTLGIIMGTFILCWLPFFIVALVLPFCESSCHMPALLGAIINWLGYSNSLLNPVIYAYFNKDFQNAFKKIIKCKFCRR
Procedure, shortened: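 Rat hippocampal membranes, [3H]8-OH-DPAT radioligand. Ki from at least three competition experiments, each with 10–14 drug concentrations run in triplicate. Ki calculated with the Cheng–Prusoff equation.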

Rattus norvegicus [33] = test: Effect on 8-OH-DPAT-Induced LLR(lower lip retraction) in rats at a dose of 16 mg/kg; format: functional; procedure, shortened: as §5
Rattus norvegicus [34] = species on record: Rattus norvegicus; test: Effect on 8-OH-DAPT- induced behavioral syndrome(FT: forepaw treading) by the compound in reserpine pretreated rats at a dose of 16; format: functional; procedure, shortened: as §2
Rattus norvegicus [35] = species on record: Rattus norvegicus; test: Induction of behavioral syndrome(FBP: flat body posture) by the compound in reserpine pretreated rats at a dose of 8; format: functional; procedure, shortened: as §1
Rattus norvegicus [36] = species on record: Rattus norvegicus; test: Effective dose required to induce LLR(lower lip retraction); format: functional; procedure, shortened: as §4

Structure (SMILES) | FT mean score (Rattus norvegicus [1]) | FBP mean score (Rattus norvegicus [2]) | LLR score (Rattus norvegicus [4]) | FBP mean score (Rattus norvegicus [5]) | FT mean score (Rattus norvegicus [6]) | FBP mean score (Rattus norvegicus [8]) | FT mean score (Rattus norvegicus [9]) | FBP mean score (Rattus norvegicus [10]) | LLR score (Rattus norvegicus [11]) | LLR score (Rattus norvegicus [12]) | FBP mean score (Rattus norvegicus [13]) | FT mean score (Rattus norvegicus [15]) | FT mean score (Rattus norvegicus [17]) | ED50 (Rattus norvegicus [18]) [mg/kg] | FBP mean score (Rattus norvegicus [19]) | ED50 (Rattus norvegicus [20]) [mg/kg] | FT mean score (Rattus norvegicus [21]) | ED50 (Rattus norvegicus [30]) [mg/kg] | pKi [32] | also measured
COc1ccccc1N1CCN(CCCn2nnc3ccccc32)CC1 | 0.1 | 11.5 | 0 | 0.1 | 0.2 | 0.2 | 0.2 | 6.1 | 0.1 | 0.6 | 8 | 5.8 | 2.6 | 6.5 | 0.2 | 10.5 | 3.7 |  |  | ED50 (Rattus norvegicus [3]): 5.2 mg/kg; LLR score (Rattus norvegicus [7]): 1.1; LLR score (Rattus norvegicus [14]): 0.7; LLR score (Rattus norvegicus [16]): 0.9
O=C1c2ccccc2C(=O)N1C1CCC(N2CCc3ccccc3C2)CC1 (configuration not stated) | 0.1 |  |  | 0.5 | 0.1 |  |  | 10.3 |  |  | 11 |  | 5.7 | > 32 | 0.3 | > 32 | 7.5 | 13.5 | 7.47 | FT mean score (Rattus norvegicus [22]): 0.1; LLR score (Rattus norvegicus [23]): 2.3; FBP mean score (Rattus norvegicus [24]): 11.8; LLR score (Rattus norvegicus [25]): 0.2; LLR score (Rattus norvegicus [26]): 0.3; LLR score (Rattus norvegicus [27]): 0.1; FT mean score (Rattus norvegicus [28]): 4.3; FBP mean score (Rattus norvegicus [29]): 0.3; LLR score (Rattus norvegicus [31]): 2.3; LLR score (Rattus norvegicus [33]): 2.5
COc1ccccc1N1CCN(C2CCCC(n3nnc4ccccc43)C2)CC1 (configuration not stated) | 0.1 | 12.5 | 0.9 | 1 | 0.3 | 0.6 | 0.1 | 6.2 | 1.3 | 1.6 | 7 | 9.6 |  |  |  | 11 | 3.5 | 7 | 7.33 | FT mean score (Rattus norvegicus [34]): 0.8; FBP mean score (Rattus norvegicus [35]): 0.5; ED50 (Rattus norvegicus [36]): 8 mg/kg
